Assay results published in ChEMBL document CHEMBL1806371, “Selenocyanates and diselenides: a new class of potent antileishmanial agents” (Eur J Med Chem, 2011).
Active and inactive are the calls of the source. No cut-off for these calls is given here.

Experiments:
[1] = Selectivity ratio, ratio of IC50 for human Jurkat cells to IC50 for Leishmania infantum MCAN/ES/89/IPZ229/1/89 amastigotes; format: ADME, cell-based; settings: read-out: Ratio IC50
In short: (§1)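 Selectivity index is IC50 against Jurkat or THP-1 cells divided by IC50 against L. infantum amastigotes. Host cells were treated in log phase at 4×10^5 cells/mL for 24 h at 37 °C, 5% CO2, at 0.08, 0.4, 2.0, 10.0 and 50.0 μM. Viability was measured by flow cytometry with propidium iodide exclusion.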

Leishmania infantum [2] = test: Antileishmanial activity against Leishmania infantum MCAN/ES/89/IPZ229/1/89 promastigotes after 24 hrs […]; format: functional, organism-based; settings: MCAN/ES/89/IPZ229/1/89, 24 h
In short: (§2)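 Log-phase L. infantum promastigotes (RPMI-1640, 10% FCS, 25 mM HEPES, pH 7.2, 26 °C) treated at 2×10^6 parasites/mL for 24 h. Screening used 25, 12.5 and 6.25 μM to give percent growth inhibition. Living cells measured by flow cytometry with propidium iodide exclusion. At least three independent experiments.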

Leishmania infantum [3] = test: Antileishmanial activity against Leishmania infantum MCAN/ES/89/IPZ229/1/89 promastigotes assessed as growth inhibition at 25 uM after 24 hrs; format: functional; in short: as §2
THP-1 = test: Cytotoxicity against human THP1 cells assessed as live cells in neubauer chamber after 24 hrs by trypan blue assay; format: cell-based; settings: THP-1, 24 h
Leishmania infantum [4] = test: Antileishmanial activity against Leishmania infantum MCAN/ES/89/IPZ229/1/89 amastigotes after 24 hrs by microscopy; format: functional, organism-based; settings: MCAN/ES/89/IPZ229/1/89, 24 h
In short: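 Axenic L. infantum amastigotes (M199, 10% FCS, pH 5.4, 37 °C) treated in log phase at 1×10^6 parasites/mL for 24 h. Living cells counted by flow cytometry with propidium iodide exclusion, with microscopic observation by phase contrast or fluorescence. At least three independent experiments.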

[5] = Selectivity ratio, ratio of IC50 for human THP1 cells to IC50 for Leishmania infantum MCAN/ES/89/IPZ229/1/89 amastigotes; format: ADME, cell-based; settings: THP-1 cells, read-out: Ratio IC50; in short: as §1
Leishmania infantum [6] = test: Antileishmanial activity against Leishmania infantum MCAN/ES/89/IPZ229/1/89 promastigotes assessed as growth inhibition at 12.5 uM after 24 hrs; format: functional; in short: as §2
Jurkat = test: Cytotoxicity against human Jurkat cells assessed as live cells in neubauer chamber after 24 hrs by trypan blue assay; format: cell-based
Leishmania infantum [7] = test: Antileishmanial activity against Leishmania infantum MCAN/ES/89/IPZ229/1/89 promastigotes assessed as growth inhibition at 6.25 uM after 24 hrs; format: functional; in short: as §2
Leishmania infantum [8] = test: Ratio of edelfosine IC50 to compound IC50 for Leishmania infantum MCAN/ES/89/IPZ229/1/89 amastigotes; format: functional
Leishmania infantum [9] = test: Ratio of miltefosine IC50 to compound IC50 for Leishmania infantum MCAN/ES/89/IPZ229/1/89 amastigotes; format: functional
[10] = Human intestinal absorption in human; format: ADME, organism-based; settings: read-out: HIA
In short: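 Values are computed, not measured. Human intestinal absorption (%) and Caco-2 permeability (nm/s) were predicted in silico with the PreADMET program.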

Leishmania infantum [11] = test: Antileishmanial activity against Leishmania infantum MCAN/ES/89/IPZ229/1/89 amastigotes expressing GFP infected in human THP1 cells assessed as parasite infected cells after 48 hrs by flow cytometry (reference value: 35%); format: functional, THP-1
[12] = Permeability across human Caco2 cells; format: ADME, cell-based; settings: Caco-2, read-out: permeability

SMILES	selectivity ratio [1]	IC50 (Leishmania infantum [2])	GI (Leishmania infantum [3])	IC50 (THP-1)	IC50 (Leishmania infantum [4])	selectivity ratio [5]	GI (Leishmania infantum [6])	IC50 (Jurkat)	GI (Leishmania infantum [7])	growth inhibition (GI) (Leishmania infantum [6])	growth inhibition (GI) (Leishmania infantum [7])	growth inhibition (GI) (Leishmania infantum [3])	Ratio IC50 (Leishmania infantum [8])	Ratio IC50 (Leishmania infantum [9])	Fa [10]	Activity (Leishmania infantum [11])	Papp [12]
N#C[Se]Cc1ccc([N+](=O)[O-])cc1	10	4.3 µM	98%	16.8 µM	0.68 µM	25	95%	6.86 µM	82.3%								
FC(F)(F)c1ccc(C[Se][Se]Cc2ccc(C(F)(F)F)cc2)cc1			12.2%				6%		11%								
O=[N+]([O-])c1cccc(C[Se][Se]Cc2cccc([N+](=O)[O-])c2)c1			41.2%				29.4%		18.1%								
N#C[Se]Cc1ccc(C(F)(F)F)cc1	3	11.3 µM	98.8%	19.8 µM	2.14 µM	9	97.2%	7.31 µM	79.4%								
Cc1ccc(C[Se][Se]Cc2ccc(C)cc2)cc1			2.5%							inactive	inactive						
N#C[Se]c1ccc(N)c(C(=O)O)c1												inactive					
N#Cc1cccc(C[Se][Se]Cc2cccc(C#N)c2)c1			44.3%				35.4%		22.6%								
Nc1ccc([Se][Se]c2ccc(N)c(C(=O)O)c2)cc1C(=O)O												inactive					
N#C[Se]Cc1ccc2ccccc2c1	4	11.2 µM	91.5%	16.8 µM	3.72 µM	5	81.1%	14 µM	37.1%								
CN(C)c1ccc([Se]C#N)cc1	10	9.24 µM	97.3%	44.7 µM	2.79 µM	16	86.7%	29.3 µM	54.4%								
N#C[Se]Cc1ccccc1[N+](=O)[O-]	38	3.32 µM	98.6%	7.1 µM	0.34 µM	21	89.8%	12.9 µM	74%				2.4	8.3			
CC(=O)Nc1ccc([Se][Se]c2ccc(NC(C)=O)c(C(=O)O)c2)cc1C(=O)O												inactive					
N#Cc1ccccc1C[Se][Se]Cc1ccccc1C#N			31.5%				16.5%		7.3%								
CN(C)c1ccc([Se][Se]c2ccc(N(C)C)cc2)cc1	> 65		77.6%	> 25 µM		29	67.7%	> 50 µM	51.5%						100%	23%	5.61 ×10⁻⁶ cm/s
N#C[Se]CCc1ccc([N+](=O)[O-])cc1	1	11.9 µM	88.9%	17.2 µM	3.8 µM	5	81.8%	2.4 µM	46.6%								
Cc1ccc(C[Se]C#N)cc1	4	11.8 µM	98.6%	24 µM	3.33 µM	7	82.8%	14.4 µM	52.8%								
N#C[Se]c1ccc(N)cc1	5	11.2 µM	76.3%	> 50 µM	9.29 µM	> 5	38.2%	43.8 µM	14.4%								

SMILES	selectivity ratio [1]	IC50 (Leishmania infantum [2])	GI (Leishmania infantum [3])	IC50 (THP-1)	IC50 (Leishmania infantum [4])	selectivity ratio [5]	GI (Leishmania infantum [6])	IC50 (Jurkat)	GI (Leishmania infantum [7])	growth inhibition (GI) (Leishmania infantum [6])	growth inhibition (GI) (Leishmania infantum [7])	growth inhibition (GI) (Leishmania infantum [3])	Ratio IC50 (Leishmania infantum [8])	Ratio IC50 (Leishmania infantum [9])	Fa [10]	Activity (Leishmania infantum [11])	Papp [12]
c1ccc(C[Se][Se]Cc2ccccc2)cc1 [BISBENZYLDISELENIDE]	41		60.4%	32.2 µM	0.63 µM	51	43.6%	26.1 µM	33.2%						100%	24%	5.83 ×10⁻⁶ cm/s
N#C[Se]Cc1ccc(Br)cc1	2	11.6 µM	97.1%	28.9 µM	7.95 µM	4	80.8%	12.7 µM	49.2%								
N#C[Se]Cc1ccc(C#N)cc1	24	4.14 µM	97%	7.97 µM	0.55 µM	15	80.4%	13.4 µM	51.5%								
CCCCCCCCCCCCCCCCOP(=O)([O-])OCC[N+](C)(C)C [MILTEFOSINE]	17	15 µM		18.5 µM	2.84 µM	7		33.4 µM							99%		2.17 ×10⁻⁶ cm/s
O=[N+]([O-])c1ccc(CC[Se][Se]CCc2ccc([N+](=O)[O-])cc2)cc1			28.4%				3.2%		1.2%								
c1ccc2cc(C[Se][Se]Cc3ccc4ccccc4c3)ccc2c1												inactive					
N#C[Se]Cc1cccc(C#N)c1	16	6.06 µM	93%	7.6 µM	0.53 µM	14	71.2%	8.71 µM	42.2%								
CSc1ccc(C[Se]C#N)cc1	2	11.6 µM	97.2%	17 µM	3.02 µM	6	92.9%	5.07 µM	77.3%								
Brc1ccc(C[Se][Se]Cc2ccc(Br)cc2)cc1			12.2%				1.9%				inactive						
N#C[Se]Cc1ccccc1 [BENZYLSELENOCYANATE]	4	7.95 µM	99.4%	25 µM	2.58 µM	10	64.1%	10.7 µM	46.5%								
COc1ccc(C[Se][Se]Cc2ccc(OC)cc2)cc1			31.7%				9.9%		0.5%								
CC(=O)Nc1ccc([Se]C#N)cc1C(=O)O												inactive					
CSc1ccc(C[Se][Se]Cc2ccc(SC)cc2)cc1			17.5%							inactive	inactive						
N#Cc1ccc(C[Se][Se]Cc2ccc(C#N)cc2)cc1			32.8%				21.9%		10.9%								
N#C[Se]Cc1ccccc1C#N	5	7.75 µM	90.2%	17.1 µM	3.16 µM	5	62.4%	17.1 µM	31.4%								
N#C[Se]Cc1cccc([N+](=O)[O-])c1	21	4.18 µM	97%	9.32 µM	0.57 µM	16	80.5%	12.2 µM	47.2%								
